# In ChEMBL document CHEMBL3232818, “Imidazole-derived 2-[N-carbamoylmethyl-alkylamino]acetic acids, substrate-dependent modulators of insulin-degrading enzyme in amyloid-β hydrolysis” (Eur J Med Chem, 2014):
# The source made the active and inactive calls. The rule behind the calls is not given here.
# What was measured:
# Insulin-degrading enzyme = biological target: T1, Insulin-degrading enzyme (Homo sapiens, UniProt P14735); experiment: (§1) Inhibition of human recombinant IDE-mediated amyloid beta (16 to 23) hydrolysis using ATTO 655-Cys-Lys-Leu-Val-Phe-Phe-Ala-Glu-Asp-Trp as substrate preincubated for 10 mins measured after 30 mins by spectrophotometer analysis
# T1 sequence (P14735 whole entry): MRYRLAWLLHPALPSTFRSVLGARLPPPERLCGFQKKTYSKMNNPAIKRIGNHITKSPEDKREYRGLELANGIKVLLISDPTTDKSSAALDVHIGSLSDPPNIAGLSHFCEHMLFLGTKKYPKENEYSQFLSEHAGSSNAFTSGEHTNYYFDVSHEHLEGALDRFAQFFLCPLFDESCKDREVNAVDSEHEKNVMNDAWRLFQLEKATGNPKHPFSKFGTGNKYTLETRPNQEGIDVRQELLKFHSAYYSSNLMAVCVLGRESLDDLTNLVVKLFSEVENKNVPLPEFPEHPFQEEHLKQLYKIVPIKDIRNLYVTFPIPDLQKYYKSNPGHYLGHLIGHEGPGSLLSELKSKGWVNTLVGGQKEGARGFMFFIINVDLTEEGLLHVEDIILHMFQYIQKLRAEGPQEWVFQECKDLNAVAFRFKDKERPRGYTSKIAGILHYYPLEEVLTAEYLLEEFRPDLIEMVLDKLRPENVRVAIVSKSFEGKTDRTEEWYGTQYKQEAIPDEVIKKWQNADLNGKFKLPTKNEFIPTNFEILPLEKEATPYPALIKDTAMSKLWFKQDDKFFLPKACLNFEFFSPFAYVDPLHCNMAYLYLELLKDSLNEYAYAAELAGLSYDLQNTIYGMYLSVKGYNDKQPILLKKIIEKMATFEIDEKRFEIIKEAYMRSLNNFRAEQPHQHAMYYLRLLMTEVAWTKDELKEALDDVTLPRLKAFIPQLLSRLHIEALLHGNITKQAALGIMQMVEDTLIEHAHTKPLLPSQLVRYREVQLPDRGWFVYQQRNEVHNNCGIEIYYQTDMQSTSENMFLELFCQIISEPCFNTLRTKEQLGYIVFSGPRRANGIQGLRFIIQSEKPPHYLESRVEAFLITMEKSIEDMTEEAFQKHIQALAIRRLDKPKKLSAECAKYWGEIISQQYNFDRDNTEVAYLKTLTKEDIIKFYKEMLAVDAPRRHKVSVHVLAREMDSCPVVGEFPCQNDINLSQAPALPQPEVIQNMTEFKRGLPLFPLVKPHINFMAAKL
# [1] = biological target: Insulin-degrading enzyme (Homo sapiens) (UniProt P14735); experiment: as §1
# [2] = biological target: Insulin-degrading enzyme (Homo sapiens) (UniProt P14735); experiment: Reversible inhibition of human recombinant IDE-mediated amyloid beta (16 to 23) hydrolysis using ATTO 655-Cys-Lys-Leu-Val-Phe-Phe-Ala-Glu-Asp-Trp as substrate at 20 uM preincubated for 20 mins measured measured after 100 fold dilution by spectrophotometer analysis
# [3] = biological target: Insulin-degrading enzyme (Homo sapiens) (UniProt P14735); experiment: Competitive inhibition of human recombinant IDE-mediated amyloid beta (16 to 23) hydrolysis using ATTO 655-Cys-Lys-Leu-Val-Phe-Phe-Ala-Glu-Asp-Trp as substrate
# Procedure, shortened: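 Human recombinant IDE (1.87 ng/μL) preincubated 10 min at 37 °C with compound in 50 mM Hepes, 100 mM NaCl, pH 7.4. Reaction started with quenched ATTO 655-labelled peptide substrate (5 μM final), 1% DMSO final. Fluorescence read after 30 min (ex 635, em 750 nm). 8-point dose-response curves, average of at least three independent measurements. EDTA reference (2 mM).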
SMILES,IC50 (Insulin-degrading enzyme) [nM],inhibition [1],inhibition [2],inhibition [3]
COC(=O)[C@H](Cc1c[nH]cn1)NC(=O)CN(CC(=O)O)C(=O)c1ccccc1,> 100000,–,–,–
COC(=O)[C@H](Cc1c[nH]cn1)NC(=O)CN(CCCc1ccccc1)CC(=O)O,600,–,–,–
COC(=O)[C@H](Cc1c[nH]cn1)NC(=O)CN(CC(=O)O)Cc1ccccc1,–,Dose-dependent effect,Active,Active
